# NPY-Y2 PAM-ag – potentiators or agonists of human neuropeptide Y receptor Y2; P49146; activation, % at 3.6 µM; cells expressing NPY-Y2, potentiator/agonist read-out; hit rate 0.45% among 220,000; in the data active = activation above about 27%;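 also: cells stimulated with NPY near EC25 plus isoproterenol at EC100; 0% = vehicle plus submaximal agonist and 100% = vehicle plus saturating agonist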
# Target sequence (P49146 whole entry, looked up): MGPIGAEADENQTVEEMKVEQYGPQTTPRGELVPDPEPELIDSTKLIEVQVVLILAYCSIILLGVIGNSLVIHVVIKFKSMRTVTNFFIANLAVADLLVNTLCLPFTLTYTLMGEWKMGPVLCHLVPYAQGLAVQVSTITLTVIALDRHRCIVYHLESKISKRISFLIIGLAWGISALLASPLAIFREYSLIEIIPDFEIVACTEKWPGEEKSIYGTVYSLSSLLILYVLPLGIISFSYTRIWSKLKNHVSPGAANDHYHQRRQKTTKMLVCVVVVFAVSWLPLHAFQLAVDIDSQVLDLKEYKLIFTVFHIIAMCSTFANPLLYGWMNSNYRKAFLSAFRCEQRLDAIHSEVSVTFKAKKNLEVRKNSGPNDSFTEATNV
# Rad51 HR inh – blocks human Rad51 in homologous recombination; Q06609; hRad51 DNA strand exchange, fluorescence dequenching; inhibition, % at 10 µM; hit rate 0.085% among 200,000;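 active = inhibition above 40% at the single screening dose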;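 also: 0% = DMSO control wells and 100% = blanks with heterologous ssDNA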
#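 System: human Rad51 nucleoprotein filaments preassembled on unlabelled ssDNA. Reagent: labelled 47-mer dsDNA for strand exchange. Schedule: 30-min compound preincubation and 15-min exchange, both room temperature. Measured by: FRET fluorescence dequenching, excitation 485 nm, emission 520 nm. Read-out: Fluorescence-based percent inhibition, control- and blank-normalised. Benchmarks: plate controls and plate blanks.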
# NPY1 pot ag – human NPY-Y1 potentiation or agonism, primary screen; P25929; NPY-Y1 expressing cells, potentiator/agonist activation; activation, % at 3.6 µM; hit rate 0.37% among 220,000; AID 1304; in the data active = activation above about 33%, passing the limit was not always enough;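 also: cells stimulated with NPY at EC10 then isoproterenol at EC100; 0% = low agonist plus stimulus and 100% = saturating agonist plus stimulus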
# Measles CPE – protection of cells from measles virus; protection (pct of control), % at 4 µM; hit rate 1.5% among 140,000; Measles virus-infected cells, CPE protection, absorbance; in the data active = protection mostly above about 24%, no sharp cut-off; inactive = mostly below about 26%
# NPY Y2 blocker – NPY-Y2 (human) receptor antagonism; P49146; NPY-Y2 expressing cells, antagonist mode; inhibition, % at 2.7 µM; hit rate 0.99% among 140,000; AID 793; in the data active = inhibition above about 17%;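 also: 0% = vehicle with agonist challenge and 100% = reference antagonist with challenge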
# NPY Y1 blocker – NPY-Y1 (human) receptor antagonism; HEK293-CNG Y1 cells, membrane potential fluorescence; NPY at EC95, then isoproterenol; inhibition, % at 3.6 µM; hit rate 1% among 200,000;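 active = inhibition above the campaign mean inhibition of all tested compounds plus 3 SD, cut at about 20% in these data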;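 also: 0% = DMSO wells given NPY plus isoproterenol and 100% = isoproterenol alone without NPY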
#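 Material: HEK293 cells co-expressing NPY Y1 receptor and cyclic-nucleotide gated channel. Timing: compound incubation 1 h at room temperature, readout 45 min post-stimulation. Signal: fluorescence, membrane potential probe.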
# Starred values were filed as active, the others as inactive; . = not tested or not shown. Shown are actives, neighbours in structure and some others; about 2.8% of the full set was active somewhere.
SMILES,NPY-Y2 PAM-ag,Rad51 HR inh,NPY1 pot ag,Measles CPE,NPY Y2 blocker,NPY Y1 blocker
CCc1nc(SCC(=O)c2cccs2)c2oc3ccccc3c2n1,-22.1,0.6,-47.9,4.2,5.9,0.9
CCCCN(CCCC)CC(O)COc1ccccc1Br (centres undefined),-3.2,0.4,-25.2,4.9,25.9*,39.6*
O=S1(=O)C=C(Oc2ccc3ccccc3c2)c2ccccc21,-9.7,-0.2,9.0,66.4*,5.3,-5.2
CC1CCCCN1C(=O)Cn1cc(C#N)c2ccccc21 (centres undefined),-12.9,5.8,-20.2,39.7*,5.4,4.6
CCC(C)OC(=O)C[N+](C)(C)CCOC1CC2CCC1(C)C2(C)C (centres undefined),-3.2,0.2,-25.0,.,.,21.4*
CCCOc1ccc(NC(=O)C2CC(=O)N(C)C(=Nc3cccc(OC)c3)S2)cc1 (centres undefined),-4.4,-6.5,17.2,.,.,-5.8
COc1ccccc1N1CCN(c2nc(C)nc3c2oc2ccccc23)CC1,-20.5,-0.9,-30.8,12.0,19.5*,31.9*
CCOc1ccc(-n2c(SCc3ccc([N+](=O)[O-])cc3)nnc2-c2ccc(OC)cc2)cc1,-2.1,0.6,-64.4,12.9,9.1,-4.3
Cc1cc(C(=O)O)c(C)n1-c1ccccc1,-9.3,-4.7,-1.3,39.6*,5.2,-2.5
COc1ccccc1NC(=O)CSc1nc2ccccc2cc1Cc1ccccc1,-7.8,1.3,-70.4,17.1,21.1*,26.3*
CN(C)c1cc[n+](CC(=O)Nc2cc(C(F)(F)F)ccc2Cl)cc1,7.1,-1.4,-1.2,64.3*,0.9,-1.0
Cc1cccc(OCC(=O)NNC(=O)c2cc3ccccc3oc2=O)c1,-6.9,5.1,-1.5,43.4*,10.5,3.6
Cc1ccc(S(=O)(=O)NCCNc2ccc([N+](=O)[O-])cc2C(F)(F)F)cc1,34.5*,0.8,6.9,0.7,-7.3,-12.7
CC1=CC(C)(C)Nc2ccc(OC(=O)CN3C(=O)c4cccc5cccc(c45)C3=O)cc21,-8.2,.,-1.7,45.3*,-2.9,5.7
C=CCn1c(SCc2c(C)noc2C)nc2ccccc2c1=O,-30.0,7.5,-61.0,5.7,29.3*,63.6*
CC(C)NC(=O)C1CCN(C(=O)c2cc3sccc3n2Cc2ccc(F)cc2)CC1,16.9,-5.5,29.1,6.0,-0.4,-6.8
CC1CCC(C(C)C)C(OC(=O)Cn2c(-c3ccccc3)[n+](C)c3ccccc32)C1 (centres undefined),-37.4,6.5,-128.9,22.8,80.2*,112.1*
Cc1ccc(OCc2nc(C#N)c(N3CCN(Cc4ccccc4)CC3)o2)cc1,-34.1,-2.8,-34.3,15.4,40.5*,22.8*
CCNCc1ccccc1OCc1ccccc1,14.8,-7.0,-9.1,.,.,2.1
COc1ccccc1C(CC(=O)c1ccccc1)CC(=O)c1ccccc1,-14.2,.,-18.5,.,.,20.7*
COc1ccc(C(CC(=O)O)NC(=O)c2ccccc2)cc1OC (centres undefined),4.1,3.2,-1.2,10.0,-2.3,1.7
C=CCN(C(=O)CSc1nc2ccsc2c(=O)n1Cc1ccccn1)c1ccccc1,2.6,21.0,6.8,.,.,1.6
Cc1ccc(C)c(NC(=O)CSc2nc3c(c(=O)n2C)SC(C)C3)c1 (centres undefined),-7.2,8.1,-21.5,20.1,3.6,1.6
COc1ccc2sc(/C=C/c3ccccc3O)[n+](C)c2c1,-3.2,-77.9,13.8,.,.,5.6
CN(C)c1ccnc(NCc2ccccc2)c1C#N,4.7,-0.1,-23.6,14.9,3.4,1.1
SMILES,NPY-Y2 PAM-ag,Rad51 HR inh,NPY1 pot ag,Measles CPE,NPY Y2 blocker,NPY Y1 blocker
CCCCc1ccc(/C=C2\C(=O)c3ccccc3C(O)=C2C(=O)OCC)cc1,-36.8,1.8,-24.4,8.8,0.9,-1.3
C=CCn1ncc(OC)c(Cl)c1=O,-9.7,-6.4,-9.2,89.4*,0.8,4.4
O=C(NCc1ccc(F)cc1)C1CCCN1C(=O)NCc1ccccc1 (centres undefined),1.1,4.4,-20.0,16.9,2.9,-2.5
O=C(NCCCn1ccnc1)c1cc([N+](=O)[O-])cc([N+](=O)[O-])c1,77.8*,22.4,61.4*,3.8,1.2,1.2
O=C(CSc1nnc(-c2ccc(F)cc2)c2ccccc12)Nc1c(F)cccc1F,-2.8,15.1,4.8,36.9*,4.3,1.6
COc1ccc(OC)c(-c2[nH]nc3c2C(c2ccco2)C(C#N)=C(N)O3)c1 (centres undefined),-12.6,-5.1,-17.5,3.6,28.2*,48.1*
Cc1sc2nc(C3CC3)nc(SCC(=O)NCc3ccco3)c2c1C,-7.9,7.4,-10.5,5.1,6.6,2.5
CCC(=O)N1CCN(c2ccccc2NC(=O)Cc2ccccc2)CC1,-16.7,1.5,-17.2,1.9,16.4,24.0*
CC(C)C(=O)N1CCN(c2ccccc2NC(=O)Cc2ccc(Cl)cc2)CC1,-6.3,0.8,-6.2,5.4,20.4*,43.5*
O=C(COC(=O)c1ccc(Br)o1)NCC1CCCO1 (centres undefined),-2.5,0.7,10.7,23.2,0.1,5.3
Cc1cc(=O)oc2cc(OCC(=O)c3ccc4c(c3)NC(=O)CO4)ccc12,-19.1,16.6,-7.0,.,.,0.2
CC(=O)NNc1ncnc2ccccc12,5.8,-4.6,-15.8,2.5,0.7,-3.9
CCn1c(CCNC(=O)c2cccs2)nnc1SCC(=O)Nc1nc(-c2ccccc2)cs1,-7.1,5.4,-3.5,34.5*,-0.3,-6.9
COc1ccccc1OCc1nc(C#N)c(N2CCCC2)o1,4.8,4.4,-10.5,.,.,4.8
O=C(Nc1ccc(S(=O)(=O)N2CCCCCC2)cc1)C1CCCO1 (centres undefined),8.2,-2.2,-7.3,9.9,1.4,-4.5
O=C(NCCc1ccccc1)C1CCCN1C(=O)Nc1ccc(F)cc1 (centres undefined),9.4,-5.7,14.5,28.6*,3.5,8.2
CC1CCc2c(C(=O)Nc3ccc(OC(F)(F)F)cc3)csc2C1 (centres undefined),-1.6,3.5,2.4,13.3,7.0,-2.8
Cc1ccc(/C=C(\CCC(=O)O)c2nc3ccccc3s2)cc1[N+](=O)[O-],-26.4,12.7,-21.8,6.2,14.6,17.9
O=C1c2ccccc2NC(c2cccc(O)c2)N1NS(=O)(=O)c1ccccc1 (centres undefined),0.8,9.6,6.6,.,.,1.9
COc1ccc(CN(CCC(c2ccc(F)cc2)C2CCOC(C)(C)C2)C(=O)c2ccco2)cc1 (centres undefined),-18.8,5.3,-35.3,14.8,19.8*,21.8*
COc1ccccc1NC(=O)COc1ccc(Br)cc1CNC1CCCC1,-9.6,7.1,-20.4,.,.,21.1*
Cc1ccccc1Oc1cc(NC(=O)CCCn2nc(C)c([N+](=O)[O-])c2C)cc([N+](=O)[O-])c1,22.3,3.4,16.2,4.8,0.6,-5.5
Cn1nc(-c2ccc(C(=O)Nc3cccc(Cl)c3)cc2)c2ccccc2c1=O,-14.4,-9.4,7.4,37.9*,2.3,4.2
COC(=O)Cc1c[nH]c2cccc(OCC(O)CN(Cc3ccccc3)C(C)C)c12 (centres undefined),89.9*,2.8,97.3*,-0.4,4.0,-14.3
Cc1n[nH]c(=S)n1/N=C/c1ccccc1OCc1ccc(Cl)cc1,-20.7,2.0,-38.8,12.5,87.5*,28.0*
CC(Sc1nnc(Cn2c(=O)sc3ccccc32)n1C)c1ccccc1 (centres undefined),-4.9,0.9,-5.2,51.4*,4.8,-1.4
CCSc1nnc2ccc(-c3ccco3)nn12,15.1,5.6,3.0,.,.,-1.4
